Test results published in publication PMC3155308 (The EMBO Journal, 2011).
Where no end group is shown, it is not given here.

Key:
[1] = tested on: myosin-X MyTH4–FERM cassette; assay: Pull-down with GST-fused integrin β5 cytoplasmic tail; assay type: binding, human; conditions: GST-fused integrin β5 (743–799), Myo-X 10 μM
Procedure, shortened: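 MyTH4–FERM cassette (10 μM) was pulled down on glutathione-Sepharose at 4°C by GST-fused human integrin β5 cytoplasmic tail (743–799), with DCC P3 peptide at 0, 10, 50 or 100 μM. Eluates were run on SDS–PAGE. Bound cassette was expressed relative to the no-DCC sample, from three independent measurements.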

[2] = tested on: myosin-X MyTH4–FERM cassette / microtubules; assay: Competition microtubule co-sedimentation of MyTH4–FERM cassette; assay type: binding, human; conditions: Myo-X 4 μM; integrin β5 peptide 0, 4, 20 and 40 μM; three independent measurements

integrin β5 cytoplasmic peptide: integrin β5 cytoplasmic tail (residues 743–799) ({GST}-KLLVTIHDRREFAKFQSERSRARYEMASNPLYRKPISTHTVDFTFNKFNKSYNGTVD; not fully specified)
binding of integrin β5 cytoplasmic peptide [1]: showed binding
interference with microtubule binding by integrin β5 [2]: interfere with microtubule binding
